Reference: ChEMBL document CHEMBL5113539, “Dihydromaniwamycin E, a Heat-Shock Metabolite from Thermotolerant Streptomyces sp. JA74, Exhibiting Antiviral Activity against Influenza and SARS-CoV-2 Viruses” (J Nat Prod, 2022)

Assays:
[1] = tested on: Vero C1008; assay: Cytotoxicity against African green monkey VeroE6T cells assessed as reduction in cell viability after 2 to 3 days by MTT assay; format: toxicity, cell-based; conditions: chlorocebus sabaeus, time 2-3 day
[2] = Cytotoxicity against human 293TA cells assessed as reduction in cell viability after 2 to 3 days by MTT assay; format: toxicity, cell-based; conditions: time 2-3 day
[3] = tested on: SARS-CoV-2; assay: Antiviral activity against SARS-CoV-2 infected in African green monkey VeroE6T cells assessed as reduction in cytopathic effect after 2 to 3 days by MTT assay; format: functional, organism-based, Vero E6; conditions: Severe acute respiratory syndrome coronavirus 2, Vero C1008
[4] = tested on: SARS-CoV-2; assay: Antiviral activity against SARS-CoV-2 infected in human 293TA cells assessed as reduction in cytopathic effect after 2 to 3 days by MTT assay; format: functional, organism-based; conditions: Severe acute respiratory syndrome coronavirus 2, 293TA
[5] = tested on: Influenza A virus; assay: Antiviral activity against influenza A virus A/Puerto Rico/8/34 (H1N1) infected in dog MDCK cells assessed as inhibition of viral cytopathic effect incubated for 48 hrs by crystal violet staining based plaque assay; format: functional, organism-based
Summary of the method: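 MDCK cells were grown in MEM with 10% FBS at 37 °C and 5% CO2. Compound was premixed with A/PR/8/34 (H1N1) containing 50–200 pfu for 30 min at room temperature. The mixture was adsorbed onto an MDCK monolayer for 30 min at 37 °C, washed, and incubated 2 days. Plaques were counted after crystal violet staining, and IC50 was taken from a logit–log plot.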

Row | SMILES | Activity [1] | Activity [2] | IC50 [3] | IC50 [4] | IC50 [5]
1 | CCCC/C=C/[N+]([O-])=N/[C@H](C)[C@H](C)O | Non-Toxic | Non-Toxic | 16.4 µM | 9.7 µM | 63.2 µM
2 | CCCCCC/[N+]([O-])=N/[C@H](C)[C@H](C)O | Non-Toxic | Non-Toxic |  | 19.7 µM | 25.7 µM
3 | CCC(CC)COC(=O)[C@H](C)N[P@](=O)(OC[C@H]1O[C@@](C#N)(c2ccc3c(N)ncnn23)[C@H](O)[C@@H]1O)Oc1ccccc1 [REMDESIVIR] |  |  | 0.9 µM |  | 
